Results from PMC11047177 (ESMO Open, 2024).
“Also recorded” adds a separate entry of the source.

Legend:
[1] = molecular target: PRMT5 (Homo sapiens, UniProt O14744); experiment: Plasma SDMA pharmacodynamics by LC/MS; assay type: in vivo
How it was run: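 Plasma SDMA, a catabolic product of PRMT5 activity, was measured by LC/MS during oral test-compound dosing. Part 1 samples: pre-dose, 2 and 6 h on C1D1; 12 h C1D1 or pre-dose C1D2; pre-dose C1D8; pre-dose, 2 and 6 h on C1D15; pre-dose C1D22, C2D1 and C3D1. Part 2 samples: pre-dose C1D1, C1D8, C1D15, C1D22, C2D1, C3D1 and end of treatment.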

[2] = test system: SW1990 and A427 xenograft; experiment: Preclinical mouse xenograft models; assay type: in vivo; conditions: corresponding to a 70% (or greater) inhibition of plasma SDMA; data not shown
[3] = test system: non-small-cell lung cancer (NSCLC) cells; conditions: in vitro; cited from earlier work
[4] = test system: selected locally advanced or metastatic solid tumors; experiment: Tumor response by RECIST v1.1; assay type: in vivo, human; conditions: for Duration of response (DoR): part 1
[5] = Plasma PF-06939999 pharmacokinetics, noncompartmental; assay type: in vivo, human
How it was run: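 Test compound given orally on an empty stomach. Part 1 had intensive plasma sampling on cycle 1 day 1 and day 15; part 2 had sparse sampling. Plasma was assayed by a validated method with LLOQ 0.250 ng/ml; values below LLOQ were set to zero for summaries. Noncompartmental analysis was done within a dosing interval. Rac was based on AUCτ. Parameters were summarised by dose, cycle and day as geometric means.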

PRMT5, sequence (O14744 whole entry): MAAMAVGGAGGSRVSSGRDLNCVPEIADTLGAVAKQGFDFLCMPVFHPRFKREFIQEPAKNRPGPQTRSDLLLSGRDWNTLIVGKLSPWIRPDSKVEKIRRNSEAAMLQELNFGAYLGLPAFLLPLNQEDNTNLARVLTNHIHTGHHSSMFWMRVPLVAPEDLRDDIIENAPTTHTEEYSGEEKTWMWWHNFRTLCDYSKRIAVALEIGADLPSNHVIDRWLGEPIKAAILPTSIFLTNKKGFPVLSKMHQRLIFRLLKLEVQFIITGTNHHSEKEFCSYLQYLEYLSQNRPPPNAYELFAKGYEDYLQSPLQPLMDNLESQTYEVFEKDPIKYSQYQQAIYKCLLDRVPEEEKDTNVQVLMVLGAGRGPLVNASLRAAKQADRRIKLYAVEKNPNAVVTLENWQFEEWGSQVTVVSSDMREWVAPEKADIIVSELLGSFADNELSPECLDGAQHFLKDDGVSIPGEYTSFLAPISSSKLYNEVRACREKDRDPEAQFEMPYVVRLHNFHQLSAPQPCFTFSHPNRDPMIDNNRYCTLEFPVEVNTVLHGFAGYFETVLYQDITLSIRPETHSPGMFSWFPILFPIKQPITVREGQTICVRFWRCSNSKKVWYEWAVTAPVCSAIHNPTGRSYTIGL
PRMT5, sequence (Q9BQA1 whole entry partner): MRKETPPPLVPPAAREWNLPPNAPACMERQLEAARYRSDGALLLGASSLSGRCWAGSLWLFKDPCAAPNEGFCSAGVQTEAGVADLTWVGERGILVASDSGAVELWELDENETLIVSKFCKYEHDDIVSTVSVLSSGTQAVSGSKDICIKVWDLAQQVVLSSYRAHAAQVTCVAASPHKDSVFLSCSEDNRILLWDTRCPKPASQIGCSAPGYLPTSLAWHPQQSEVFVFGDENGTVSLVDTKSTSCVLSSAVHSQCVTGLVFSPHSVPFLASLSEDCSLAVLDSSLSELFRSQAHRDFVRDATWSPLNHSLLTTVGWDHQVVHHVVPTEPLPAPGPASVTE

Cc1ncnc2c1ccn2[C@@H]1C[C@H](Oc2cc(C(F)F)c(F)c3c2CNCC3)[C@@H](O)[C@H]1O [PF-06939999]
Plasma SDMA inhibition ([1]; 14-28 days post-dose, 0.5 mg q.d. or b.i.d.): ~60% | Plasma SDMA inhibition ([1]; RP2D, 6 mg q.d.): around 80% | Tumor growth inhibition [2]: ~100% | Anti-proliferative activity [3]: demonstrated anti-proliferative activity | Objective response rate ([4]; part 1 + part 2, 3/54 patients): 6% | Stable disease ([4]; part 1 + part 2, 19 patients, response-assessable population (44 patients)): 43.2% | Confirmed PRs ([4]; part 1, 28 patients treated, two patients (HNSCC 2 mg b.i.d., NSCLC 4 mg b.i.d.)): 7% | Duration of response (DoR) ([4]; confirmed responder with HNSCC, 2 mg b.i.d.): 4 months | Duration of response (DoR) ([4]; confirmed responder with NSCLC, 4 mg b.i.d.): 5 months | Progressive disease ([4]; part 2, 26 patients, 6 mg q.d., 8 patients): 31% | Disease control ([4]; part 2, 26 patients, 6 mg q.d., 11 patients): 42% | Confirmed PR ([4]; part 2, 26 patients, 6 mg q.d., one patient with NSCLC): 4% | Dose dependence of exposure (AUCτ and Cmax) ([5]; 0.5 mg q.d. to 6 mg b.i.d.): exposure increased with dose; also recorded: increased in a dose-dependent manner | Variability of AUCτ ([5]; RP2D, 6 mg q.d.): 38% | Variability of Cmax ([5]; RP2D, 6 mg q.d.): 26% | Time to steady-state PK ([5]; b.i.d. and q.d. regimens): ≤ 15 days | Effective half-life ([5]; indicated by Rac after b.i.d. dosing): > 24 h
